Laboratory results reported in PMC3286832 (Nature Communications, 2011).

Tests used:
[1] = tested on: hDNMT3A K47 methylation in 293T cells; experiment: Methylation in 293T cells; assay type: cell-based, human; conditions: coexpression in 293T cells, metabolic labelling with 3H-Met or western blot
Outline: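 GLP stable knockdown 293T cells expressed Myc-hDNMT3A (WT or K47R), with or without Flag-GLP or G9a, for 36 h. Cells were starved 30 min in methionine-free medium with cycloheximide (100 μg ml−1) and chloramphenicol (40 μg ml−1), then labelled 4 h with 10 μCi ml−1 L-[methyl-3H]methionine. Myc-hDNMT3A was immunoprecipitated with anti-Myc, washed with 600 mM NaCl IPH buffer, and detected by autoradiography.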

GLP catalytic SET domain = GLP catalytic SET domain (Homo sapiens, UniProt Q9H9B1); experiment: In vitro methylation assay with GLP catalytic SET domain; assay type: biochemical; conditions: [methyl-3H]AdoMet, SDS–PAGE and fluorography / autoradiogram
Sequence of GLP catalytic SET domain (Q9H9B1 1126-1243 limits assumed): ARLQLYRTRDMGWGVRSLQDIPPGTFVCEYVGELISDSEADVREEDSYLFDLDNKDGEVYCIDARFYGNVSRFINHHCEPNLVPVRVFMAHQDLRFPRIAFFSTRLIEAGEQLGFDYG
Outline: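 E. coli-expressed hG9a or hGLP SET domain (1.6 μM) was incubated with 13.0 μM substrate (mDnmt3a N-terminal fragments or other GST-tagged proteins) and 2.8 μM [methyl-3H]AdoMet in 20 mM Tris–HCl pH 8.5 at 30 °C for 8 min. Products were resolved by SDS–PAGE and detected by fluorography/autoradiography.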

MPP8 = experiment: In vitro GST pull-down of GLP–N with in vitro translated MPP8; assay type: binding; conditions: GST–GLP–N (residues 191–280), in vitro translated 35S–MPP8, autoradiography
Outline: (§1)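 GST–hGLP–N (residues 191–280, WT or K205R; 3 μg) was premethylated with 3 μg 6xHis–hGLP–SET (residues 955–1,298) and 1.5 mM AdoMet at 30 °C for 2 h. It was immobilised on glutathione agarose (4 °C, 1 h, 1 M NaCl buffer) and washed. Beads were incubated with in vitro translated 35S-labelled full-length MPP8 (WT or W80A) at 4 °C for 2 h, washed with 300 mM NaCl binding buffer, and analysed by SDS–PAGE autoradiography. Input was 5%.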

MPP8–W80A = experiment: GST pull-down of GLP–N with MPP8-W80A; assay type: binding; conditions: in vitro translated 35S–MPP8–W80A
Outline: as §1

B1: G9a: H3K9 methyltransferase G9a (protein, UniProt Q96KQ7 2-1210, looked up)
Histone-lysine …: AAAAGAAAAAAAEGEAPAEMGALLLEKETRGATERVHGSLGDTPRSEETLPKATPDSLEPAGPSSPASVTVTVGDEGADTPVGATPLIGDESENLEGDGDLRGGRILLGHATKSFPSSPSKGGSCPSRAKMSMTGAGKSPPSVQSLAMRLLSMPGAQGAAAAGSEPPPATTSPEGQPKVHRARKTMSKPGNGQPPVPEKRPPEIQHFRMSDDVHSLGKVTSDLAKRRKLNSGGGLSEELGSARRSGEVTLTKGDPGSLEEWETVVGDDFSLYYDSYSVDERVDSDSKSEVEALTEQLSEEEEEEEEEEEEEEEEEEEEEEEEDEESGNQSDRSGSSGRRKAKKKWRKDSPWVKPSRKRRKREPPRAKEPRGVNGVGSSGPSEYMEVPLGSLELPSEGTLSPNHAGVSNDTSSLETERGFEELPLCSCRMEAPKIDRISERAGHKCMATESVDGELSGCNAAILKRETMRPSSRVALMVLCETHRARMVKHHCCPGCGYFCTAGTFLECHPDFRVAHRFHKACVSQLNGMVFCPHCGEDASEAQEVTIPRGDGVTPPAGTAAPAPPPLSQDVPGRADTSQPSARMRGHGEPRRPPCDPLADTIDSSGPSLTLPNGGCLSAVGLPLGPGREALEKALVIQESERRKKLRFHPRQLYLSVKQGELQKVILMLLDNLDPNFQSDQQSKRTPLHAAAQKGSVEICHVLLQAGANINAVDKQQRTPLMEAVVNNHLEVARYMVQRGGCVYSKEEDGSTCLHHAAKIGNLEMVSLLLSTGQVDVNAQDSGGWTPIIWAAEHKHIEVIRMLLTRGADVTLTDNEENICLHWASFTGSAAIAEVLLNARCDLHAVNYHGDTPLHIAARESYHDCVLLFLSRGANPELRNKEGDTAWDLTPERSDVWFALQLNRKLRLGVGNRAIRTEKIICRDVARGYENVPIPCVNGVDGEPCPEDYKYISENCETSTMNIDRNITHLQHCTCVDDCSSSNCLCGQLSIRCWYDKDGRLLQEFNKIEPPLIFECNQACSCWRNCKNRVVQSGIKVRLQLYRTAKMGWGVRALQTIPQGTFICEYVGELISDAEADVREDDSYLFDLDNKDGEVYCIDARYYGNISRFINHLCDPNIIPVRVFMLHQDLRFPRIAFFSSRDIRTGEELGFDYGDRFWDIKSKYFTCQCGSEKCKHSAEAIALEQSRLARLDPHPELLPELGSLPPVNT
[1]
  methylation of hDNMT3A in cells: markedly increased

B2: G9a double mutant (Y1067V/Y1154F): G9a double mutant coexpressed with hDNMT3A (protein, UniProt Q96KQ7 2-1210, looked up, variant Y1067V Y1154F)
Histone-lysine …: AAAAGAAAAAAAEGEAPAEMGALLLEKETRGATERVHGSLGDTPRSEETLPKATPDSLEPAGPSSPASVTVTVGDEGADTPVGATPLIGDESENLEGDGDLRGGRILLGHATKSFPSSPSKGGSCPSRAKMSMTGAGKSPPSVQSLAMRLLSMPGAQGAAAAGSEPPPATTSPEGQPKVHRARKTMSKPGNGQPPVPEKRPPEIQHFRMSDDVHSLGKVTSDLAKRRKLNSGGGLSEELGSARRSGEVTLTKGDPGSLEEWETVVGDDFSLYYDSYSVDERVDSDSKSEVEALTEQLSEEEEEEEEEEEEEEEEEEEEEEEEDEESGNQSDRSGSSGRRKAKKKWRKDSPWVKPSRKRRKREPPRAKEPRGVNGVGSSGPSEYMEVPLGSLELPSEGTLSPNHAGVSNDTSSLETERGFEELPLCSCRMEAPKIDRISERAGHKCMATESVDGELSGCNAAILKRETMRPSSRVALMVLCETHRARMVKHHCCPGCGYFCTAGTFLECHPDFRVAHRFHKACVSQLNGMVFCPHCGEDASEAQEVTIPRGDGVTPPAGTAAPAPPPLSQDVPGRADTSQPSARMRGHGEPRRPPCDPLADTIDSSGPSLTLPNGGCLSAVGLPLGPGREALEKALVIQESERRKKLRFHPRQLYLSVKQGELQKVILMLLDNLDPNFQSDQQSKRTPLHAAAQKGSVEICHVLLQAGANINAVDKQQRTPLMEAVVNNHLEVARYMVQRGGCVYSKEEDGSTCLHHAAKIGNLEMVSLLLSTGQVDVNAQDSGGWTPIIWAAEHKHIEVIRMLLTRGADVTLTDNEENICLHWASFTGSAAIAEVLLNARCDLHAVNYHGDTPLHIAARESYHDCVLLFLSRGANPELRNKEGDTAWDLTPERSDVWFALQLNRKLRLGVGNRAIRTEKIICRDVARGYENVPIPCVNGVDGEPCPEDYKYISENCETSTMNIDRNITHLQHCTCVDDCSSSNCLCGQLSIRCWYDKDGRLLQEFNKIEPPLIFECNQACSCWRNCKNRVVQSGIKVRLQLYRTAKMGWGVRALQTIPQGTFICEVVGELISDAEADVREDDSYLFDLDNKDGEVYCIDARYYGNISRFINHLCDPNIIPVRVFMLHQDLRFPRIAFFSSRDIRTGEELGFDFGDRFWDIKSKYFTCQCGSEKCKHSAEAIALEQSRLARLDPHPELLPELGSLPPVNT
[1]
  methylation of hDNMT3A in cells: failed to methylate K47

B3: GLP–N: N-terminal fragment of GLP (residues 191–280) containing K205 (protein)
chain: LPAPGADVKVHRARKTMPKSVVGLHAASKDPREVREARDHKEPKEEINKNISDFGRQQLLPPFPSLHQSLPQNQCYMATTKSQTACLPFV
modifications: left off: GST, end not stated, kept
GLP catalytic SET domain
  methylation by GLP: is methylated in vitro by recombinant GLP–SET domain
MPP8
  interaction with MPP8 in GST pull-down: a robust direct interaction between GLP–N and MPP8 was observed only when K205 methylation occurs
MPP8–W80A
  interaction with MPP8–W80A in GST pull-down: no interaction was observed

B4: GLP–N K205R: methylation deficient K205R mutant of GLP–N (protein, UniProt Q9H9B1 191-280, looked up, variant K205R)
chain: LPAPGADVKVHRARRTMPKSVVGLHAASKDPREVREARDHKEPKEEINKNISDFGRQQLLPPFPSLHQSLPQNQCYMATTKSQTACLPFV
GLP catalytic SET domain
  methylation by GLP: completely abolishes this GLP-catalyzed methylation
MPP8
  interaction with MPP8 in GST pull-down: completely lost the interaction with MPP8
MPP8–W80A
  interaction with MPP8–W80A in GST pull-down: no interaction was observed

B5: GLP–N K205-methylated: GLP–N methylated in vitro at K205 (protein, UniProt Q9H9B1 191-280, looked up, fragment)
chain: LPAPGADVKVHRARKTMPKSVVGLHAASKDPREVREARDHKEPKEEINKNISDFGRQQLLPPFPSLHQSLPQNQCYMATTKSQTACLPFV
modifications: K205 methylated
MPP8–W80A
  interaction with MPP8–W80A in GST pull-down: no interaction was observed
